Experimental data: ChEMBL document CHEMBL3526095, “Characterization of the in vitro and in vivo metabolism and disposition and cytochrome P450 inhibition/induction profile of saxagliptin in human” (Drug Metab Dispos, 2012); call rule not given here

Key:
Hepatocyte [1] = test: Induction of CYP3A4 mRNA expression in human hepatocytes assessed as testosterone 6beta-hydroxylation up to 25 uM by LC-MS/MS analysis; format: ADME, cell-based
How it was run: (§1)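 Primary hepatocytes from three donors treated once daily for 3 days: saxagliptin 0.2–25 µM, M2 0.2–100 µM, 0.1% DMSO as vehicle. Microsomal activity assayed by LC-MS/MS: phenacetin 100 µM with 0.02 mg/ml protein (CYP1A2), bupropion 250 µM with 0.02 mg/ml (CYP2B6), testosterone 200 µM with 0.01 mg/ml (CYP3A4). mRNA measured by TaqMan qPCR as 2^ΔCT relative to endogenous control and DMSO.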

[2] = Drug metabolism in human assessed as parent compound level in feces at 50 mg, po after up to 168 hrs by LC-MS/MS analysis; format: ADME, organism-based; settings: read-out: Drug metabolism
[3] = Drug metabolism in human assessed as metabolite level in urine at 50 mg, po up to 168 hrs by LC-MS/MS analysis; format: ADME, organism-based; settings: in vivo
How it was run: (§2)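 Single 50-mg oral solution dose of [14C]saxagliptin (91.5 µCi) given to healthy male subjects after a 10-h fast. Urine collected as 0–12 h and 12–24 h pools, then in 24-h intervals to 168 h. Saxagliptin and M2 measured by validated positive-ESI LC-MS/MS with MRM; urine standard curves 25–5000 ng/ml for saxagliptin and 50–10,000 ng/ml for M2.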

[4] = Drug metabolism in human assessed as parent compound level in urine at 50 mg, po after up to 168 hrs by LC-MS/MS analysis; format: ADME, organism-based; settings: in vivo; how it was run: as §2
Liver microsome = test: Drug metabolism in human liver microsomes assessed as formation of 5-hydroxy saxagliptin Michaelis-Menten kinetic analysis; format: ADME
How it was run: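 M2 formation kinetics measured in triplicate at twelve saxagliptin concentrations from 1 to 800 µM. Enzyme source was pooled HLM (0.25 mg/ml, 30 min, 37°C) or expressed CYP3A4 or CYP3A5 (10 pmol/ml, 10 min). Incubations contained 1 mM NADPH and 2 mM MgCl2 in phosphate buffer pH 7.4.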

Cytochrome P450 3A5 = Cytochrome P450 3A5 (Homo sapiens, UniProt P20815); test: Drug metabolism assessed as human CYP3A5-mediated 5-hydroxy saxagliptin formation at 10 uM after 30 mins by LC-MS/MS analysis; format: ADME; settings: recombinant enzyme, 0.5 h
Hepatocyte [5] = test: Cytotoxicity against human hepatocytes up to 25 uM by lactate dehydrogenase assay; format: cell-based
Cytochrome P450 3A4 [6] = biological target: T1, Cytochrome P450 3A4 (Homo sapiens, UniProt P08684); test: Drug metabolism assessed as human CYP3A4-mediated 5-hydroxy saxagliptin formation at 10 uM after 30 mins by LC-MS/MS analysis; format: ADME; settings: recombinant enzyme, 0.5 h
[7] = Drug metabolism in human liver microsomes assessed as compound turnover at 10 uM after 1 hr by LC-MS/MS analysis in presence of NADPH; format: ADME; settings: read-out: Drug metabolism
How it was run: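 Pooled HLM at 1 mg/ml protein, incubated with 10 µM [14C]saxagliptin and 1 mM NADPH in 100 mM phosphate buffer pH 7.4 at 37°C for 60 min. Quenched with ice-cold acetonitrile; supernatant analysed by LC-MS/MS and off-line radioanalysis.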

Hepatocyte [8] = test: Induction of CYP2B6 mRNA expression in human hepatocytes assessed as bupropion hydroxylation up to 25 uM by LC-MS/MS analysis; format: ADME, cell-based
How it was run: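 Freshly isolated primary human hepatocytes from three donors were dosed once daily for 3 consecutive days at 0.2, 1, 5 and 25 µM, with 0.1% DMSO as vehicle control and phenobarbital 1000 µM as the CYP2B6 inducer control. Microsomes were then incubated with 250 µM bupropion at 0.02 mg/ml protein, and metabolite formed was measured by LC-MS/MS. Fold induction is relative to DMSO.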

[9] = Oral bioavailability in dog; format: ADME, organism-based, Canis lupus familiaris; settings: in vivo
Hepatocyte [10] = test: Induction of CYP2B6 mRNA expression in human hepatocytes assessed as bupropion hydroxylation up to 100 uM by LC-MS/MS analysis; format: ADME, cell-based; how it was run: as §1
[11] = Drug level in human urine treated with 50 mg, po of [14C]saxagliptin up to 168 hrs by LC-MS/MS analysis; format: ADME, organism-based; settings: in vivo; how it was run: as §2
Hepatocyte [12] = test: Induction of CYP1A2 mRNA expression in human hepatocytes assessed as phenacetin O-deethylation up to 100 uM by LC-MS/MS analysis; format: ADME, cell-based; how it was run: as §1
Cytochrome P450 1A2 [13] = biological target: T2, Cytochrome P450 1A2 (Homo sapiens, UniProt P05177); test: Inhibition of CYP1A2 in human liver microsomes assessed as phenacetin O-deethylation preincubated for 15 mins by LC-MS/MS analysis in presence of NADPH; format: ADME
T2 sequence (P05177 whole entry): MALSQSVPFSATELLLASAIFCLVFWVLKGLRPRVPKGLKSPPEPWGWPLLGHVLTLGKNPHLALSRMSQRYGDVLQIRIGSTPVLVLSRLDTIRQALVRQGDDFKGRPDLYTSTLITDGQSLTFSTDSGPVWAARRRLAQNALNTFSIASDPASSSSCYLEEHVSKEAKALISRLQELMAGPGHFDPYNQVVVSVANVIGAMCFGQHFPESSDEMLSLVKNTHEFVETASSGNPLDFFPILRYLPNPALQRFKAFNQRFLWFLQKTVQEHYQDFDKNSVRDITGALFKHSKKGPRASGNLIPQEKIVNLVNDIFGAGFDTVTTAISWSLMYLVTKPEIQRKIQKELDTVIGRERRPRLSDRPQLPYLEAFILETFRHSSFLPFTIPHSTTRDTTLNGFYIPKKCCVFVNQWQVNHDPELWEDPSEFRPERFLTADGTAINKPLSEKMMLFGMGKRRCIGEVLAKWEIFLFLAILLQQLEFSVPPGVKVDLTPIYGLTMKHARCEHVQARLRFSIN

Cytochrome P450 3A4 [14] = biological target: T1, Cytochrome P450 3A4; test: Inhibition of CYP3A4 in human liver microsomes assessed as midazolam 1'-hydroxylation after 3 mins by LC-MS/MS analysis; format: ADME
Cytochrome P450 1A2 [15] = biological target: T2, Cytochrome P450 1A2; test: Inhibition of CYP1A2 in human liver microsomes assessed as phenacetin O-deethylation after 3 mins by LC-MS/MS analysis in presence of NADPH; format: ADME
Cytochrome P450 3A4 [16] = biological target: T1, Cytochrome P450 3A4; test: Inhibition of CYP3A4 in human liver microsomes assessed as midazolam 1'-hydroxylation preincubated for 15 mins by LC-MS/MS analysis; format: ADME
Hepatocyte [17] = test: Cytotoxicity against human hepatocytes up to 100 uM by lactate dehydrogenase assay; format: cell-based
Hepatocyte [18] = test: Cytotoxicity against human hepatocytes assessed as change in morphological integrity up to 100 uM; format: cell-based
Cytochrome P450 3A4 [19] = biological target: T1, Cytochrome P450 3A4; test: Inhibition of CYP3A4 in human liver microsomes assessed as testosterone 6beta-hydroxylation after 3 mins by LC-MS/MS analysis in presence of NADPH; format: ADME

T1 sequence (P08684 whole entry): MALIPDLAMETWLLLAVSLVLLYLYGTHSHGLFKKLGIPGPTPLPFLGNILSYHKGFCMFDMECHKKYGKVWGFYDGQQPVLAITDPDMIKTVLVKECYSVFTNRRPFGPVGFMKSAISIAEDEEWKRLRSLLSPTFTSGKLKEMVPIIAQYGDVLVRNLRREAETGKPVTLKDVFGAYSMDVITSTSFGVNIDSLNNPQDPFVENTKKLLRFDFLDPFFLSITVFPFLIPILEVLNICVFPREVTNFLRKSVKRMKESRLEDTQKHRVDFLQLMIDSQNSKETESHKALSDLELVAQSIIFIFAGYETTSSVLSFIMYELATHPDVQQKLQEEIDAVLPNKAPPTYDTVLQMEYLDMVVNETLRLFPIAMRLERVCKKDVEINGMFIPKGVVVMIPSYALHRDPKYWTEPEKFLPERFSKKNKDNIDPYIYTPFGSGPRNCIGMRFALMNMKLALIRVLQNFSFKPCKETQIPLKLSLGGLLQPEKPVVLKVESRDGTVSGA
Sequence of Cytochrome P450 3A5 (P20815 whole entry): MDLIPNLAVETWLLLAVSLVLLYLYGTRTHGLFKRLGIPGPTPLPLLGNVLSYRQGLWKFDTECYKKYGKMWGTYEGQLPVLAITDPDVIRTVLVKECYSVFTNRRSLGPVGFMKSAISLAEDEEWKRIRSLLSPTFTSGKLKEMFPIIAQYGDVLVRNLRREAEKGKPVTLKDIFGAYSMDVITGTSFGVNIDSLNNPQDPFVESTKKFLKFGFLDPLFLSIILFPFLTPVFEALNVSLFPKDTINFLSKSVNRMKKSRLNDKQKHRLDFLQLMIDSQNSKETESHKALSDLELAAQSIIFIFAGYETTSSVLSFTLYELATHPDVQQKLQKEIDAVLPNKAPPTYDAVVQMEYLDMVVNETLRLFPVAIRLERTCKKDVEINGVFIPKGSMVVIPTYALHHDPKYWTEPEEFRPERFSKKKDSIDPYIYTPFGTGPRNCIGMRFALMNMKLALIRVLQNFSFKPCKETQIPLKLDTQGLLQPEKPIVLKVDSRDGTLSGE

With N#C[C@@H]1C[C@@H]2C[C@@H]2N1C(=O)[C@@H](N)C12CC3CC(CC(O)(C3)C1)C2 [SAXAGLIPTIN ANHYDROUS] the Activity (Hepatocyte [1]) was “Not Active”, the dose excreted at 168 h [2] was 0.5% and the Drug metabolism [3] was “metabolite_detected”. The Drug metabolism [4] was “metabolite_detected”, the Km (Liver microsome) was 94.8 µM and the Vmax (Liver microsome) was 496 pmol/min. The Drug metabolism (Cytochrome P450 3A5) was “metabolite_detected”, the Activity (Hepatocyte [5]) was “Non-toxic” and the Drug metabolism (Cytochrome P450 3A4 [6]) was “metabolite_detected”. For the same molecule, the metabolised at 1 h, 10 µM [7] was 32%, the Activity (Hepatocyte [8]) was “Not Active” and the bioavailability [9] was 76%.

For N#C[C@@H]1C[C@@H]2C[C@@H]2N1C(=O)[C@@H](N)C12CC3CC(O)(CC(O)(C3)C1)C2, the Activity (Hepatocyte [10]) was “Not Active”, the Drug metabolism [11] was “metabolite_detected” and the Activity (Hepatocyte [12]) was “Not Active”. For the same molecule, the IC50 (Cytochrome P450 1A2 [13]) was > 200 µM, the IC50 (Cytochrome P450 3A4 [14]) was > 200 µM and the IC50 (Cytochrome P450 1A2 [15]) was > 200 µM. For the same molecule, the IC50 (Cytochrome P450 3A4 [16]) was > 200 µM, the Activity (Hepatocyte [17]) was “Non-toxic” and the Activity (Hepatocyte [18]) was “Non-toxic”. The IC50 (Cytochrome P450 3A4 [19]) was > 200 µM.
